Test results taken from ChEMBL document CHEMBL1156154, “Heterocyclic fused pyridone carboxylic acid M(1) positive allosteric modulators” (Bioorg Med Chem Lett, 2010).
Active and inactive are the calls of the source. No cut-off for these calls is given here.

What was measured:
[1] = Plasma protein binding in human serum by equilibrium dialysis method
[2] = Plasma protein binding in rat serum by equilibrium dialysis method
[3] = target: T1, Muscarinic acetylcholine receptor M1 (Homo sapiens) (UniProt P11229); test: Positive allosteric modulator activity at human muscarinic M1 receptor expressed in CHO cells assessed as effect on acetylcholine-induced intracellular calcium mobilization by FLIPR assay; assay type: functional, cell-based
T1 sequence (whole entry): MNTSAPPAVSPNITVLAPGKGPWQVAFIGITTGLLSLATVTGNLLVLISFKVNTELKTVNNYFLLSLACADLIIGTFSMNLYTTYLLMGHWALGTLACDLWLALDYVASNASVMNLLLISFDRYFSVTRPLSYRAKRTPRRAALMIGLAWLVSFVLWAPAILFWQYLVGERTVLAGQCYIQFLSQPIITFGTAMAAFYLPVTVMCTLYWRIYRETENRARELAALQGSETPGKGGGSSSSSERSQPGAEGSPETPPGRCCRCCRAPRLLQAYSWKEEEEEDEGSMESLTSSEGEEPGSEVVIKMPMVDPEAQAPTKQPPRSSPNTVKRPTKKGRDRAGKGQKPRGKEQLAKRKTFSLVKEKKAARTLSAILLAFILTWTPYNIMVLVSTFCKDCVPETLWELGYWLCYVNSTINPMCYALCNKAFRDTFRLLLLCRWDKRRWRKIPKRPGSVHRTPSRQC
In short: (§1)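 CHO cells expressing human M1 were run with an EC20 concentration of acetylcholine. Calcium mobilization was read on a FLIPR384. Potency is reported as the inflection point. Percent max is the compound plus EC20 ACh response relative to the maximal acetylcholine effect.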

[4] = target: T2, Muscarinic acetylcholine receptor M2 (Homo sapiens) (UniProt P08172); test: Positive allosteric modulator activity at human muscarinic acetylcholine M2 receptor expressed in CHO cells assessed as effect on acetylcholine-induced intracellular calcium mobilization by FLIPR assay; assay type: functional, cell-based
T2 sequence (whole entry): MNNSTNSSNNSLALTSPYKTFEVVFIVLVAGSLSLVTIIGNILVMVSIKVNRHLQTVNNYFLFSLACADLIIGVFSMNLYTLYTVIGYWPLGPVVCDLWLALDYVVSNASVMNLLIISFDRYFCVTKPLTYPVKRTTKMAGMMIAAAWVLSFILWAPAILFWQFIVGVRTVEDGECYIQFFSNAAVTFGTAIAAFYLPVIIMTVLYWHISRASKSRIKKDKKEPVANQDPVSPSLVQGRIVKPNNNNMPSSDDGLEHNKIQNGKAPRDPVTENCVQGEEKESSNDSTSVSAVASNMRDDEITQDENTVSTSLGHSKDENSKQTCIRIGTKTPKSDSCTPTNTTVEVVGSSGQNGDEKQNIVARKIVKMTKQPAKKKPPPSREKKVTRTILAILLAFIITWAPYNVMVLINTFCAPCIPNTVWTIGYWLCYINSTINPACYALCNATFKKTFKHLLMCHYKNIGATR

[5] = target: Muscarinic acetylcholine receptor M3 (Homo sapiens) (UniProt P20309); test: Positive allosteric modulator activity at human muscarinic M3 receptor expressed in CHO cells assessed as effect on acetylcholine-induced intracellular calcium mobilization by FLIPR assay; assay type: functional, cell-based
[6] = target: T3, Muscarinic acetylcholine receptor M4 (Homo sapiens) (UniProt P08173); test: Positive allosteric modulator activity at human muscarinic M4 receptor expressed in CHO cells assessed as effect on acetylcholine-induced intracellular calcium mobilization by FLIPR assay; assay type: functional, cell-based
T3 sequence (whole entry): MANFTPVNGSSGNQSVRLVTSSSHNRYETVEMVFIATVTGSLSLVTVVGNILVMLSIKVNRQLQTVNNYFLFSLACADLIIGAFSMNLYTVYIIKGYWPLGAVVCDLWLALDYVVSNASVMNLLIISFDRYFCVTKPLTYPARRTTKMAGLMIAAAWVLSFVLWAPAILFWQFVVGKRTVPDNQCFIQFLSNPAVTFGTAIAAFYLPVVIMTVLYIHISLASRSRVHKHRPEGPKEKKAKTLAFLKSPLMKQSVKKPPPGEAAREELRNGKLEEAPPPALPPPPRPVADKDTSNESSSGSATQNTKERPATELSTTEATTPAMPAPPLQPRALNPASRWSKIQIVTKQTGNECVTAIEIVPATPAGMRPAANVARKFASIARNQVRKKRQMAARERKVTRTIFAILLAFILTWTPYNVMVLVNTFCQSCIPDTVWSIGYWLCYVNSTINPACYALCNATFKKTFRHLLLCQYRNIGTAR

[7] = target: T1, Muscarinic acetylcholine receptor M1 (Homo sapiens); test: Positive allosteric modulator activity at human muscarinic M1 receptor expressed in CHO cells assessed as effect on acetylcholine-induced intracellular calcium mobilization by FLIPR assay relative to acetylcholine; assay type: functional, cell-based; in short: as §1

Muscarinic acetylcholine receptor M3 (Homo sapiens), sequence (P20309 whole entry, looked up): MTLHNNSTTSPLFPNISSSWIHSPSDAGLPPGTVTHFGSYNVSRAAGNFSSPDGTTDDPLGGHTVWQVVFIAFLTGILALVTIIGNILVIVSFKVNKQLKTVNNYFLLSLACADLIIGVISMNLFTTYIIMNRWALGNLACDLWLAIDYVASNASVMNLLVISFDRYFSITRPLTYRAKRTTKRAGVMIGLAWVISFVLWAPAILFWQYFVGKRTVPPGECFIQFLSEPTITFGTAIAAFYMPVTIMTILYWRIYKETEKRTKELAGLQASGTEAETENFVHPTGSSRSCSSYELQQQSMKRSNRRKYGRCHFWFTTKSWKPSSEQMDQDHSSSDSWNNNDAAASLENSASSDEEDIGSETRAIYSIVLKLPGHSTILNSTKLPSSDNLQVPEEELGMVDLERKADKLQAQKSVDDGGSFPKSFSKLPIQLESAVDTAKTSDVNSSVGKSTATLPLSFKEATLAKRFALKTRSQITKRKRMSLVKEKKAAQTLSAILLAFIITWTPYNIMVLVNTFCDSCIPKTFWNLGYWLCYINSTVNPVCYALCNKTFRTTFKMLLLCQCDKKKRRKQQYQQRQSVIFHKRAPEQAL

Row | SMILES | fraction unbound [1] | fraction unbound [2] | IP [3] [µM] | Activity [4] | Activity [5] | Activity [6] | Emax [7] [%]
1 | O=C(O)c1cn(Cc2ccc(-c3ccccc3)cc2)c2sccc2c1=O | 0.007 | 0.004 | 0.37 | inactive | inactive | inactive | 78
2 | O=C(O)c1cn(Cc2ccc(-c3ccccc3)cc2)c2nsnc2c1=O |  |  | 3.5 | inactive | inactive | inactive | 69
3 | O=C(O)c1cn(Cc2ccc(-c3ccccc3)cc2)c2nccnc2c1=O | 0.023 | 0.023 | 0.78 | inactive | inactive | inactive | 96
4 | Nc1cccc(-c2ccc(Cn3cc(C(=O)O)c(=O)c4sccc43)nc2)c1 | 0.117 | 0.099 | 0.038 | inactive | inactive | inactive | 
5 | Cc1cn(-c2ccc(Cn3cc(C(=O)O)c(=O)c4cccnc43)cc2)cn1 | 0.233 | 0.052 | 0.34 | inactive | inactive | inactive | 
6 | O=C(O)c1cn(Cc2ccc(-c3ccccc3)cc2)c2nnccc2c1=O |  |  | 5.95 | inactive | inactive | inactive | 34
7 | CN(C)c1ccc(-c2ccc(Cn3cc(C(=O)O)c(=O)c4sccc43)nc2)cn1 |  |  | 0.5 | inactive | inactive | inactive | 
8 | O=C(O)c1cn(Cc2ccc(-c3ccccc3)cc2)c2ncncc2c1=O |  |  | 87.2 | inactive | inactive | inactive | 48
9 | O=C(O)c1cn(Cc2ccc(-c3ccccc3)cc2)c2cccnc2c1=O |  |  | 1.38 | inactive | inactive | inactive | 92
10 | O=C(O)c1cn(Cc2ccc(-c3ccccc3)cc2)c2ccsc2c1=O | 0.013 | 0.008 | 0.15 | inactive | inactive | inactive | 90
11 | COc1ccc(-c2ccc(Cn3cc(C(=O)O)c(=O)c4sccc43)nc2)cn1 |  |  | 2 | inactive | inactive | inactive | 
12 | O=C(O)c1cn(Cc2ccc(-c3ccsc3)cn2)c2ccsc2c1=O |  |  | 1.66 | inactive | inactive | inactive | 
13 | O=C(O)c1cn(Cc2ccc(-c3ccccc3)cc2)c2ncccc2c1=O | 0.008 | 0.003 | 0.58 | inactive | inactive | inactive | 56
14 | Cc1ccn(-c2ccc(Cn3cc(C(=O)O)c(=O)c4sccc43)cc2)n1 |  |  | 0.51 | inactive | inactive | inactive | 
15 | O=C(O)c1cn(Cc2ccc(-n3ccnc3)cc2)c2ccsc2c1=O | 0.199 | 0.259 | 0.24 | inactive | inactive | inactive | 
16 | Cn1cc(-c2ccc(Cn3cc(C(=O)O)c(=O)c4sccc43)cc2)cn1 | 0.066 | 0.009 | 0.15 | inactive | inactive | inactive | 
17 | Cc1ccnn1-c1ccc(Cn2cc(C(=O)O)c(=O)c3ccncc32)cc1 |  |  | 13 | inactive | inactive | inactive | 
18 | O=C(O)c1cn(Cc2ccc(-c3cccnc3)cn2)c2ccsc2c1=O |  |  | 1.05 | inactive | inactive | inactive | 
19 | Cc1ccn(-c2ccc(Cn3cc(C(=O)O)c(=O)c4cccnc43)cc2)n1 | 0.012 |  | 0.56 | inactive | inactive | inactive | 
20 | O=C(O)c1cn(Cc2ccc(-c3ccccc3)cc2)c2ccncc2c1=O |  |  | > 100 | inactive | inactive | inactive | 4
21 | O=C(O)c1cn(Cc2ccc(-c3ccncc3)cc2)c2ccsc2c1=O |  |  | 0.6 | inactive | inactive | inactive | 
22 | Cc1ccnn1-c1ccc(Cn2cc(C(=O)O)c(=O)c3cccnc32)cc1 |  |  | 17.9 | inactive | inactive | inactive | 
23 | O=C(O)c1cn(Cc2ccc(-c3ccccc3)cc2)c2ccccc2c1=O |  |  | 0.21 | inactive | inactive | inactive | 92
24 | O=C(O)c1cn(Cc2ccc(-n3cccn3)cc2)c2cnccc2c1=O |  |  | 1.14 | inactive | inactive | inactive | 
25 | O=C(O)c1cn(Cc2ccc(-c3ccccc3)cc2)c2csnc2c1=O |  |  | 3.35 | inactive | inactive | inactive | 76
26 | O=C(O)c1cn(Cc2ccc(-n3cccn3)cc2)c2ncccc2c1=O | 0.061 | 0.048 | 0.81 | inactive | inactive | inactive | 
27 | Cc1cn(-c2ccc(Cn3cc(C(=O)O)c(=O)c4ccncc43)cc2)cn1 |  |  | 1.03 | inactive | inactive | inactive | 
28 | O=C(O)c1cn(Cc2ccc(-c3ccnc(Cl)c3)cn2)c2ccsc2c1=O |  |  | 0.81 | inactive | inactive | inactive | 
29 | O=C(O)c1cn(Cc2ccc(-c3ccccc3)cc2)c2cnccc2c1=O |  |  | 0.43 | inactive | inactive | inactive | 62
30 | O=C(O)c1cn(Cc2ccc(-c3cccnc3)cc2)c2ccsc2c1=O |  |  | 0.57 | inactive | inactive | inactive | 
